Data reported in ChEMBL document CHEMBL4368930, “Synthesis and anti-HSV activity of tricyclic penciclovir and hydroxybutylguanine derivatives” (Bioorg Med Chem, 2019).

What was measured:
Human alphaherpesvirus 1 [1] = experiment: Antiviral activity against herpes simplex virus 1 KOS infected in HEL cells assessed as reduction in virus-induced cytopathogenicity by microscopic analysis; format: functional, organism-based; conditions: Human alphaherpesvirus 1, strain KOS
Human alphaherpesvirus 2 = experiment: Antiviral activity against herpes simplex virus 2 G infected in HEL cells assessed as reduction in virus-induced cytopathogenicity by microscopic analysis; format: functional, organism-based; conditions: Human alphaherpesvirus 2, G
Outline: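 Confluent cell monolayers were inoculated with 100 CCID50 of virus or 20 PFU. After a 1–2 h adsorption, residual virus was removed and cultures were incubated with the test compounds at 200, 40, 8, 1.6 and 0.32 μM. Cytopathicity was scored once it was complete in untreated infected controls.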

Human alphaherpesvirus 1 [2] = experiment: Antiviral activity against thymidine kinase deficient and aciclovir resistant herpes simplex virus 1 KOS infected in HEL cells assessed as reduction in virus-induced cytopathogenicity by microscopic analysis; format: functional, organism-based; conditions: Human alphaherpesvirus 1, strain KOS
[3] = Cytotoxicity against HEL cells assessed as effect on cell morphology at 0.32 to 200 uM by microscopic analysis; format: cell-based; conditions: human
Human alphaherpesvirus 3 [4] = experiment: Antiviral activity against Varicella-zoster virus Oka harboring thymidine kinase infected in HEL cells assessed as reduction in virus plaque formation; format: functional, organism-based; conditions: Human alphaherpesvirus 3, Oka
Human alphaherpesvirus 3 [5] = experiment: Antiviral activity against thymidine kinase deficient Varicella-zoster virus 07-1 infected in HEL cells assessed as reduction in virus plaque formation; format: functional, organism-based; conditions: Human alphaherpesvirus 3, 07-1, HEL
Human betaherpesvirus 5 [6] = experiment: Antiviral activity against Human cytomegalovirus AD169 assessed as reduction in virus-induced cytopathogenicity by microscopic analysis; format: functional, organism-based; conditions: Human betaherpesvirus 5, strain AD169
Human betaherpesvirus 5 [7] = experiment: Antiviral activity against Human cytomegalovirus Davis assessed as reduction in virus-induced cytopathogenicity by microscopic analysis; format: functional, organism-based; conditions: Human betaherpesvirus 5, Davis
TERT-RPE1 = experiment: Cytostatic activity against human hTERT-RPE1 cells; format: ADME, cell-based; conditions: RPE-1
Outline: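 Cell proliferation was measured against the number of cells in untreated controls.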

CAPAN-1 = experiment: Cytostatic activity against human Capan1 cells; format: ADME, cell-based
[8] = Cytostatic activity against human HAP1 cells; format: ADME, cell-based
NCI-H460 = experiment: Cytostatic activity against human NCI-H460 cells; format: ADME, cell-based
[9] = Cytostatic activity against human DND41 cells; format: ADME, cell-based
HL-60 = experiment: Cytostatic activity against human HL60 cells; format: ADME, cell-based
K562 = experiment: Cytostatic activity against human K562 cells; format: ADME, cell-based
Z-138 = experiment: Cytostatic activity against human Z138 cells; format: ADME, cell-based

O=c1c2ncn(CCC(CO)CO)c2nc2[nH]c(-c3ccc(O)cc3)cn12
EC50 (Human alphaherpesvirus 1 [1]): 7.6 µM | EC50 (Human alphaherpesvirus 2): 2.3 µM | EC50 (Human alphaherpesvirus 1 [2]): > 100 µM | MCC at up to 200 µM [3]: > 100 µM | EC50 (Human alphaherpesvirus 3 [4]): 9.6 µM | EC50 (Human alphaherpesvirus 3 [5]): ≥ 74.5 µM | EC50 (Human betaherpesvirus 5 [6]): > 100 µM | EC50 (Human betaherpesvirus 5 [7]): > 100 µM | IC50 (TERT-RPE1): > 100 µM | IC50 (CAPAN-1): > 100 µM | IC50 [8]: > 100 µM | IC50 (NCI-H460): > 100 µM | IC50 [9]: > 100 µM | IC50 (HL-60): > 100 µM | IC50 (K562): > 100 µM | IC50 (Z-138): > 100 µM

COc1ccc(-c2cn3c(=O)c4ncn(CCC(CO)CO)c4nc3[nH]2)cc1
EC50 (Human alphaherpesvirus 1 [1]): 1.5 µM | EC50 (Human alphaherpesvirus 2): 0.8 µM | EC50 (Human alphaherpesvirus 1 [2]): 0.8 µM | MCC at up to 200 µM [3]: > 100 µM | EC50 (Human alphaherpesvirus 3 [4]): 66.9 µM | EC50 (Human alphaherpesvirus 3 [5]): 100 µM | EC50 (Human betaherpesvirus 5 [6]): > 100 µM | EC50 (Human betaherpesvirus 5 [7]): > 100 µM | IC50 (TERT-RPE1): > 100 µM | IC50 (CAPAN-1): > 100 µM | IC50 [8]: > 100 µM | IC50 (NCI-H460): > 100 µM | IC50 [9]: > 100 µM | IC50 (HL-60): > 100 µM | IC50 (K562): > 100 µM | IC50 (Z-138): > 100 µM

O=c1c2ncn(CCC(CO)CO)c2nc2[nH]c(-c3ccc(Cl)cc3)cn12
EC50 (Human alphaherpesvirus 1 [1]): > 100 µM | EC50 (Human alphaherpesvirus 2): > 100 µM | EC50 (Human alphaherpesvirus 1 [2]): > 100 µM | MCC at up to 200 µM [3]: > 100 µM | EC50 (Human alphaherpesvirus 3 [4]): > 100 µM | EC50 (Human alphaherpesvirus 3 [5]): > 100 µM | EC50 (Human betaherpesvirus 5 [6]): > 100 µM | EC50 (Human betaherpesvirus 5 [7]): > 100 µM | IC50 (TERT-RPE1): > 100 µM | IC50 (CAPAN-1): 84.8 µM | IC50 [8]: > 100 µM | IC50 (NCI-H460): > 100 µM | IC50 [9]: > 100 µM | IC50 (HL-60): > 100 µM | IC50 (K562): > 100 µM | IC50 (Z-138): > 100 µM
